Laboratory results taken from ChEMBL document CHEMBL5712911, “A homogeneous bioluminescent immunoassay to probe cellular signaling pathway regulation” (Commun Biol, 2020).
Active and inactive are the calls of the source. The calls are words filed in the database; no cut-off is given here.

Experiments:
[1] = test system: MCF7; assay: Inhibition of PI3K in human MCF7 cells assessed as reduction in insulin-induced AKT T308 phosphorylation preincubated for 1 hr followed by insulin stimulation and measured after 10 mins by NanoBiT cell-based immunoassay; conditions: time 70.0 min
[2] = test system: MCF7; assay: Inhibition of PI3K in human MCF7 cells assessed as reduction in insulin-induced AKT S473 phosphorylation preincubated for 1 hr followed by insulin stimulation and measured after 10 mins by NanoBiT cell-based immunoassay; conditions: time 70.0 min
Procedure, shortened: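 For this dose–response, serum-starved MCF-7 cells (50,000/well, overnight without serum) were pretreated 1 h with a concentration series of inhibitor, then stimulated with insulin (1 µM, 10 min). p-AKT S473 was measured by NanoBiT immunoassay: digitonin lysis 20 min, primary pair plus NanoBiT secondaries 90 min at 23 °C, Nano-Glo luminescence. IC50 was derived from the titration.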

[3] = test system: MCF7; assay: Inhibition of PI3K in human MCF7 cells assessed as reduction in insulin-induced AKT S473 phosphorylation at 20 uM preincubated for 1 hr followed by insulin stimulation and measured after 10 mins by NanoBiT cell-based immunoassay; conditions: time 70.0 min
Procedure, shortened: (§1)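 MCF-7 cells, 50,000/well, were held overnight without serum. They were pretreated 1 h with 20 µM inhibitor, then given insulin (1 µM, 10 min). After 20 min digitonin lysis with protease/phosphatase inhibitors, AKT S473 phosphorylation (20) or total AKT (1) was read by NanoBiT immunoassay (antibody mix 90 min, 23 °C; Nano-Glo luminescence). Means ± S.E.M., n = 3 technical replicates.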

[4] = test system: MCF7; assay: Inhibition of PI3K in human MCF7 cells assessed as reduction in IGF1-induced AKT S473 phosphorylation preincubated for 1 hr followed by IGF1 stimulation and measured after 10 mins by NanoBiT cell-based immunoassay; conditions: time 70.0 min
[5] = Effect on total AKT expression in human MCF7 cells at 20 uM measured after 1 hr by NanoBiT cell-based immunoassay; format: toxicity; conditions: mcf7, 1 h; procedure, shortened: as §1
[6] = Effect on total IkappaBalpha level in human MCF7 cells measured after 4 hrs by NanoBiT cell-based immunoassay; format: toxicity; conditions: mcf7, 4 h
Procedure, shortened: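 MCF-7 cells (50,000/well) held overnight at 37 °C, 5% CO2 without serum, then given a compound titration for 4 h. Lysed 20 min in buffer with 0.1% digitonin and protease/phosphatase inhibitors; mouse and rabbit anti-IκBα primaries plus NanoBiT-labelled anti-mouse/anti-rabbit secondaries added, 90 min at 23 °C; Nano-Glo substrate; luminescence read. Means ± S.E.M., n = 3 technical replicates.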

[7] = molecular target: T1, Retinoblastoma-associated protein (Homo sapiens) (UniProt P06400); assay: Inhibition of RB protein in human MCF7 cells assessed as reduction in 17beta-estradiol-induced Rb phosphorylation at Ser780 residue by NanoBiT cell-based immunoassay
T1 sequence (whole entry): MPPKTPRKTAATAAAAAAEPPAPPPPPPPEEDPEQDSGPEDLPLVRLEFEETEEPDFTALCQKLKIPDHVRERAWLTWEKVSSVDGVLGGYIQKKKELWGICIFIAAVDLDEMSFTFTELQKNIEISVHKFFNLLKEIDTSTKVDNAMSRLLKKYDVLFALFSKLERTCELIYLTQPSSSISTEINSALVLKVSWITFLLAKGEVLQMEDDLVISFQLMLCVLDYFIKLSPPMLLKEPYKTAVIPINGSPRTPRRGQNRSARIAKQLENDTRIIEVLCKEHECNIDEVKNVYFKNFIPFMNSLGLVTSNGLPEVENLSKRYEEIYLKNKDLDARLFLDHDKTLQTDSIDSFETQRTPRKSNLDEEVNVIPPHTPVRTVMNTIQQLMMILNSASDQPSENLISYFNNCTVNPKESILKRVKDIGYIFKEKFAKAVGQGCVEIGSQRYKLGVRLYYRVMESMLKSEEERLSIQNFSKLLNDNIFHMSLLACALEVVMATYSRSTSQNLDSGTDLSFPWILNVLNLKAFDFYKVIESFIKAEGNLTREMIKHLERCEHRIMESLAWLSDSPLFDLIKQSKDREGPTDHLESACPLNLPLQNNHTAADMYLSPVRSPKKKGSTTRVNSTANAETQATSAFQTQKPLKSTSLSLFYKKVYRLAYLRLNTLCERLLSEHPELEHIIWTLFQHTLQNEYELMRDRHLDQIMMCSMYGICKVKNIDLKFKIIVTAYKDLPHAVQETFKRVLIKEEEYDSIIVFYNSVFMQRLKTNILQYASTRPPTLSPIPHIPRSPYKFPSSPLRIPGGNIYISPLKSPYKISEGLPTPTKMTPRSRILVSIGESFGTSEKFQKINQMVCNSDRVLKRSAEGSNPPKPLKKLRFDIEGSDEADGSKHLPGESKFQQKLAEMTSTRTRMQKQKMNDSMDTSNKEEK

[8] = molecular target: T1, Retinoblastoma-associated protein (Homo sapiens); assay: Inhibition of RB protein in human MCF7 cells assessed as reduction in EGF-induced Rb phosphorylation at Ser807/811 residue by NanoBiT cell-based immunoassay
[9] = molecular target: T1, Retinoblastoma-associated protein (Homo sapiens); assay: Inhibition of RB protein in human MCF7 cells assessed as reduction in EGF-induced Rb phosphorylation at Ser780 residue by NanoBiT cell-based immunoassay
[10] = molecular target: T1, Retinoblastoma-associated protein (Homo sapiens); assay: Inhibition of RB protein in human MCF7 cells assessed as reduction in 17beta-estradiol-induced Rb phosphorylation at Ser807/811 residue by NanoBiT cell-based immunoassay
[11] = Effect on total STAT3 expression in human A-431 cells at 1 uM measured after 1 hr by NanoBiT cell-based immunoassay; format: toxicity; conditions: a-431, 1 h
Procedure, shortened: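 A431 cells, 50,000/well, were kept overnight in serum-free medium. […] Total STAT3 was measured by NanoBiT immunoassay after 20 min digitonin lysis (antibody mix 90 min, 23 °C; Nano-Glo luminescence). Means ± S.E.M., n = 3 technical replicates.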

O=c1cc(N2CCOCC2)oc2c(-c3ccccc3)cccc12 [LY-294002]
inhibition [1]: Active
inhibition [2]: Dose-Dependent Effect
inhibition [3]: Active
inhibition [4]: Active
Activity [5]: Non-Toxic

C[C@]12CC[C@@H]3c4ccc(O)cc4C[C@@H](CCCCCCCCC[S+]([O-])CCCC(F)(F)C(F)(F)F)[C@H]3[C@@H]1CC[C@@H]2O (stereo partly specified) [FULVESTRANT]
Activity [6]: Non-Toxic

CC(=O)c1c(C)c2cnc(Nc3ccc(N4CCNCC4)cn3)nc2n(C2CCCC2)c1=O
inhibition [7]: Active
inhibition [8]: Active
inhibition [9]: Active
inhibition [10]: Active

N#CC[C@H](C1CCCC1)n1cc(-c2ncnc3[nH]ccc23)cn1 [RUXOLITINIB]
Activity [11]: Non-Toxic
